Data as given in ChEMBL document CHEMBL1142034, “Inhibitors of HCV NS5B polymerase: synthesis and structure-activity relationships of N-1-heteroalkyl-4-hydroxyquinolon-3-yl-benzothiadiazines” (Bioorg Med Chem Lett, 2005).
pEC50, pIC50: −log10 of the molar value.

Legend:
[1] = molecular target: T1, RNA-directed RNA polymerase (Hepacivirus hominis, UniProt O39930); assay: Inhibitory concentration against RNA dependent RNA polymerase Nonstructural protein 5B of genotype 1a Hepatitis C virus
Procedure, shortened: (§1)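 A biochemical assay on NS5B polymerase enzyme gave the IC50 values, run separately for genotype 1a and 1b.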

[2] = molecular target: T1, RNA-directed RNA polymerase; assay: Inhibitory concentration against RNA dependent RNA polymerase Nonstructural protein 5B of genotype 1b Hepatitis C virus; procedure, shortened: as §1
[3] = molecular target: T1, RNA-directed RNA polymerase; assay: Effective concentration against RNA dependent RNA polymerase Nonstructural protein 5B of genotype 1b Hepatitis C virus
Procedure, shortened: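 Activity measured in an HCV replicon assay, with EC50 values derived from it.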

T1 sequence (O39930 whole entry): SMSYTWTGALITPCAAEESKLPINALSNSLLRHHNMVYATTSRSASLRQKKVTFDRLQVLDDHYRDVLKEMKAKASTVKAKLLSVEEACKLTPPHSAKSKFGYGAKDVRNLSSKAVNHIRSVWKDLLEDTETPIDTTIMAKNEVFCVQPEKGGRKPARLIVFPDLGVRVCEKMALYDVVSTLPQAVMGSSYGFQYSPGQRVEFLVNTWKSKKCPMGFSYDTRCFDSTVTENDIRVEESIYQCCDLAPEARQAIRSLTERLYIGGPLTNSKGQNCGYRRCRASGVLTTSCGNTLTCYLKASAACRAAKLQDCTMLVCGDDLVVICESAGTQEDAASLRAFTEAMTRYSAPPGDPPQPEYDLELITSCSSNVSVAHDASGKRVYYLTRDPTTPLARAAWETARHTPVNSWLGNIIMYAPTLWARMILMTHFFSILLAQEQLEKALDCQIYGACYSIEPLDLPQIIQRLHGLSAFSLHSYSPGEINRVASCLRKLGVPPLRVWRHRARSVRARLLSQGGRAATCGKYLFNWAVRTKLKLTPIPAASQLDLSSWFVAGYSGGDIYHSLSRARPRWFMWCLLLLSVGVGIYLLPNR

pIC50 [1] | pIC50 [2] | pEC50 [3] | Structure (SMILES)
5.21 | 6.32 |  | Cc1ccccc1CNn1c(=O)c(C2=Nc3ccccc3S(=O)(=O)N2)c(O)c2ccccc21
 | 4.88 |  | CCC(CC)n1c(=O)c(C2=NS(=O)(=O)c3ccccc3N2)c(O)c2cccnc21
5.20 | 6.19 |  | CC(C)Nn1c(=O)c(C2=NS(=O)(=O)c3ccccc3N2)c(O)c2ccccc21
6.13 | 6.82 |  | O=c1c(C2=Nc3ccccc3S(=O)(=O)N2)c(O)c2ccccc2n1NCC1CCCC1
6.20 | 6.87 |  | CC(C)CCNn1c(=O)c(C2=Nc3ccccc3S(=O)(=O)N2)c(O)c2ccccc21
6.03 | 7.00 | 5.87 | CC(C)CNn1c(=O)c(C2=NS(=O)(=O)c3ccccc3N2)c(O)c2ccccc21
5.17 | 6.33 |  | O=c1c(C2=Nc3ccccc3S(=O)(=O)N2)c(O)c2ccccc2n1NCc1ccccc1Br
5.60 | 6.82 |  | O=c1c(C2=Nc3ccccc3S(=O)(=O)N2)c(O)c2ccccc2n1NCC1CCCCC1
 | 7.08 |  | O=c1c(C2=NS(=O)(=O)c3ccccc3N2)c(O)c2cccnc2n1Cc1ccccc1
6.56 | 6.97 | 6.99 | O=c1c(C2=Nc3ccccc3S(=O)(=O)N2)c(O)c2ccccc2n1NCC1CCC1
5.63 | 6.90 |  | O=c1c(C2=Nc3ccccc3S(=O)(=O)N2)c(O)c2ccccc2n1NCc1cccs1
5.61 | 6.92 |  | CCC(CC)Nn1c(=O)c(C2=NS(=O)(=O)c3ccccc3N2)c(O)c2ccccc21
 | 7.03 |  | O=c1c(C2=NS(=O)(=O)c3ccccc3N2)c(O)c2cccnc2n1CC1CCCCC1
5.29 | 6.89 | 4.80 | O=c1c(C2=Nc3ccccc3S(=O)(=O)N2)c(O)c2ccccc2n1NCc1ccccc1
5.33 | 6.36 |  | O=c1c(C2=NS(=O)(=O)c3ccccc3N2)c(O)c2ccccc2n1NC1CCOCC1
 | 4.69 |  | CC(C)COn1c(=O)c(C2=Nc3ccccc3S(=O)(=O)N2)c(O)c2cccnc21
6.45 | 7.22 | 5.90 | O=c1c(C2=Nc3ccccc3S(=O)(=O)N2)c(O)c2ccccc2n1NC1CCCCC1
5.49 | 6.52 |  | O=c1c(C2=NS(=O)(=O)c3ccccc3N2)c(O)c2ccccc2n1NCc1ccco1
5.19 | 5.95 |  | CCCC(Nn1c(=O)c(C2=NS(=O)(=O)c3ccccc3N2)c(O)c2ccccc21)C(C)C (configuration not stated)
 | 4.30 |  | O=c1c(C2=NS(=O)(=O)c3ccccc3N2)c(O)c2cccnc2n1C1CCCCC1

pIC50 [1] | pIC50 [2] | pEC50 [3] | Structure (SMILES)
4.78 | 5.83 |  | CC(Nn1c(=O)c(C2=Nc3ccccc3S(=O)(=O)N2)c(O)c2ccccc21)c1ccccc1 (configuration not stated)
5.32 | 5.84 |  | O=c1c(C2=NS(=O)(=O)c3ccccc3N2)c(O)c2ccccc2n1NCc1ccc(Cl)s1
 | 7.16 |  | CC(C)CCn1c(=O)c(C2=NS(=O)(=O)c3ccccc3N2)c(O)c2cccnc21
 | 4.24 |  | O=c1c(C2=NS(=O)(=O)c3ccccc3N2)c(O)c2cccnc2n1OCc1ccccc1
 | 5.83 |  | O=c1c(C2=NS(=O)(=O)c3ccccc3N2)c(O)c2cccnc2n1CCc1ccccc1
5.72 | 6.41 |  | CCCC(CC)Nn1c(=O)c(C2=Nc3ccccc3S(=O)(=O)N2)c(O)c2ccccc21 (configuration not stated)
5.09 | 6.67 |  | Cc1cccc(CNn2c(=O)c(C3=NS(=O)(=O)c4ccccc4N3)c(O)c3ccccc32)c1
 | 5.33 |  | CC(c1ccccc1)n1c(=O)c(C2=NS(=O)(=O)c3ccccc3N2)c(O)c2cccnc21 (configuration not stated)
6.02 | 6.79 | 5.46 | CCCCNn1c(=O)c(C2=Nc3ccccc3S(=O)(=O)N2)c(O)c2ccccc21
5.98 | 7.12 |  | O=c1c(C2=NS(=O)(=O)c3ccccc3N2)c(O)c2ccccc2n1NCc1cccc(Br)c1
5.81 | 6.88 |  | O=c1c(C2=Nc3ccccc3S(=O)(=O)N2)c(O)c2ccccc2n1NCc1ccoc1
4.82 | 5.92 |  | Cc1ccsc1CNn1c(=O)c(C2=NS(=O)(=O)c3ccccc3N2)c(O)c2ccccc21
6.39 | 6.87 |  | CC(C)(C)CCNn1c(=O)c(C2=NS(=O)(=O)c3ccccc3N2)c(O)c2ccccc21
5.65 | 5.74 |  | CCCC(CCC)Nn1c(=O)c(C2=Nc3ccccc3S(=O)(=O)N2)c(O)c2ccccc21
6.55 | 6.84 | 5.98 | O=c1c(C2=NS(=O)(=O)c3ccccc3N2)c(O)c2ccccc2n1NCC1CC1
4.45 | 6.17 |  | O=c1c(C2=Nc3ccccc3S(=O)(=O)N2)c(O)c2ccccc2n1NCc1nccs1
6.03 |  |  | CCCCCNn1c(=O)c(C2=NS(=O)(=O)c3ccccc3N2)c(O)c2ccccc21
 | 7.24 |  | CCC(CC)Cn1c(=O)c(C2=NS(=O)(=O)c3ccccc3N2)c(O)c2cccnc21
4.98 | 5.33 |  | O=c1c(C2=Nc3ccccc3S(=O)(=O)N2)c(O)c2ccccc2n1NCc1ccc(Br)cc1

Structure (SMILES) | pIC50 [1] | pIC50 [2] | pEC50 [3]
O=c1c(C2=Nc3ccccc3S(=O)(=O)N2)c(O)c2ccccc2n1NCc1cccnc1 | < 5.30 | 6.66 | 
Cc1ccc(CNn2c(=O)c(C3=Nc4ccccc4S(=O)(=O)N3)c(O)c3ccccc32)cc1 | < 5.30 | < 5.30 | 
